≈ marks a conversion by molar mass, not a printed value.
Experiments:
[1] = tested on: Aspergillus niger; experiment: Antifungal activity against Aspergillus niger was determined by twofold Micro-broth dilution assay; format: functional, organism-based
Summary of the method: (§1)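 Fungal strains tested by two-fold serial broth microdilution in microtitre plates. Cells diluted in phosphate-buffered saline to 10^6 cfu/mL and inoculated at a final 10^3 cells per 150 µL medium. Medium/inoculum and solvent controls were included. Incubation at 28 °C, then OD read at 600 nm. IC50 is the concentration at which growth is 50% of the control inoculum.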

[2] = tested on: Aspergillus flavus; experiment: Antifungal activity against Aspergillus flavus was determined by twofold Micro-broth dilution assay; format: functional, organism-based; summary of the method: as §1
[3] = tested on: Candida albicans; experiment: Antifungal activity against Candida albicans was determined by twofold Micro-broth dilution assay; format: functional, organism-based; summary of the method: as §1
[4] = tested on: Cryptococcus neoformans; experiment: Antifungal activity against Cryptococcus neoformans was determined by twofold Micro-broth dilution assay; format: functional, organism-based; summary of the method: as §1
[5] = tested on: Enterococcus faecalis; experiment: Antibacterial activity against gram positive bacteria Enterococcus faecalis was determined by twofold Micro-broth dilution assay; format: functional, organism-based
Summary of the method: (§2)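 Broth microdilution with two-fold serial dilutions of compound added to pre-inoculated microtitre plates. Inoculum diluted in phosphate-buffered saline to 10^6 cfu/mL, then plated at a final 10^3 cells per 150 µL medium. Controls were medium plus inoculum and a solvent control at the highest-concentration solvent level. Plates incubated at 37 °C and read by OD at 600 nm. IC50 is the concentration giving 50% of control-inoculum growth.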

[6] = tested on: Escherichia coli; experiment: Antibacterial activity against gram negative bacteria Escherichia coli was determined by twofold Micro-broth dilution assay; format: functional, organism-based; summary of the method: as §2
[7] = tested on: Klebsiella aerogenes; experiment: Antibacterial activity against gram negative bacteria Enterobacter aerogens was determined by twofold Micro-broth dilution assay; format: functional, organism-based; summary of the method: as §2
[8] = tested on: Histoplasma capsulatum; experiment: Antifungal activity against Histoplasma capsulatum was determined by twofold Micro-broth dilution assay; format: functional, organism-based
Summary of the method: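 Fungal broth microdilution. Cells were diluted to 10^6 cfu/mL in phosphate-buffered saline and seeded at a final 10^3 cells per well. Two-fold serial compound dilutions were added. Plates carried inoculum-only and solvent controls, the solvent matched to the highest concentration. After incubation at 28 °C, OD was read at 600 nm. IC50 is the concentration where growth is 50% of control.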

[9] = tested on: Nannizzia gypsea; experiment: Antifungal activity against Microsporum gypseum was determined by twofold Micro-broth dilution assay; format: functional, organism-based; summary of the method: as §1
[10] = tested on: Salmonella typhimurium; experiment: Antibacterial activity against gram negative bacteria Salmonella Typhimurium was determined by twofold Micro-broth dilution assay; format: functional, organism-based, Salmonella enterica subsp. enterica serovar Typhimurium; conditions: Salmonella enterica; summary of the method: as §2
[11] = tested on: Salmonella typhi; experiment: Antibacterial activity against gram negative bacteria Salmonella typhi was determined by twofold Micro-broth dilution assay; format: functional, organism-based, Salmonella enterica subsp. enterica serovar Typhi; conditions: Salmonella enterica
[12] = tested on: Staphylococcus aureus; experiment: Antibacterial activity against gram positive bacteria Staphylococcus aureus was determined by twofold Micro-broth dilution assay; format: functional, organism-based; summary of the method: as §2
[13] = tested on: Shigella flexneri; experiment: Antibacterial activity against gram negative bacteria Shigella flexenerii was determined by twofold Micro-broth dilution assay; format: functional, organism-based; summary of the method: as §2
[14] = tested on: Sporothrix schenckii; experiment: Antifungal activity against Sporothrix schenck ii was determined by twofold Micro-broth dilution assay; format: functional, organism-based; summary of the method: as §1
[15] = tested on: Streptococcus mutans; experiment: Antibacterial activity against gram positive bacteria Streptococcus mutans was determined by twofold Micro-broth dilution assay; format: functional, organism-based; summary of the method: as §2
[16] = tested on: Trichophyton rubrum; experiment: Antifungal activity against Trichophyton rubrum was determined by twofold Micro-broth dilution assay; format: functional, organism-based; summary of the method: as §1
[17] = tested on: Staphylococcus epidermidis; experiment: Antibacterial activity against gram positive bacteria Staphylococcus epidermidis was determined by twofold Micro-broth dilution assay; format: functional, organism-based; summary of the method: as §2
[18] = Aspergillus niger, read-out: IC50
[19] = Aspergillus flavus, read-out: IC50
[20] = Candida albicans, read-out: IC50
[21] = Nannizzia gypsea, read-out: IC50
[22] = Sporothrix schenckii, read-out: IC50
[23] = Trichophyton rubrum, read-out: IC50

Row | Compound | IC50 [1, 18] | IC50 [2, 19] | IC50 [3, 20] | IC50 [4] | IC50 [5] | IC50 [6] | IC50 [7] | IC50 [8] | IC50 [9, 21] | IC50 [10] | IC50 [11] | IC50 [12] | IC50 [13] | IC50 [14, 22] | IC50 [15] | IC50 [16, 23] | IC50 [17] | further results
1 | C[C@H](CCC(=O)N[C@@H](CO)[C@@H](O)c1ccc([N+](=O)[O-])cc1)[C@H]1CC[C@H]2[C@@H]3CC[C@@H]4C[C@H](O)CC[C@]4(C)[C@H]3C[C@H](O)[C@]12C | > 250 µg/mL | > 250 µg/mL | > 250 µg/mL | > 250 µg/mL | 10 µg/mL (≈ 17 µM) | > 250 µg/mL | > 250 µg/mL | > 250 µg/mL | > 250 µg/mL | > 250 µg/mL | > 250 µg/mL | > 250 µg/mL | > 250 µg/mL | > 250 µg/mL | 30 µg/mL (≈ 51.1 µM) | > 250 µg/mL | > 250 µg/mL | 
2 | C[C@H](CCC(=O)N[C@@H](CO)[C@@H](O)c1ccccc1)[C@H]1CC[C@H]2[C@@H]3CC[C@@H]4C[C@H](O)CC[C@]4(C)[C@H]3C[C@H](O)[C@]12C | > 250 µg/mL | > 250 µg/mL | > 250 µg/mL | 62.5 µg/mL (≈ 115 µM) | > 250 µg/mL | > 250 µg/mL | > 250 µg/mL | > 250 µg/mL | > 250 µg/mL | > 250 µg/mL | > 250 µg/mL | > 250 µg/mL | > 250 µg/mL | > 250 µg/mL | 60 µg/mL (≈ 111 µM) | > 250 µg/mL | 220 µg/mL (≈ 406 µM) | 
3 | NYSTATIN |  |  |  |  |  |  |  |  |  |  |  |  |  |  |  |  |  | IC50 [1]: 2.5 µg/mL; IC50 [2]: 2.5 µg/mL; IC50 [3]: 0.25 µg/mL; IC50 [9]: 3.125 µg/mL; IC50 [14]: 3.125 µg/mL; IC50 [16]: 2.5 µg/mL
4 | CN[C@@H]1[C@H](O[C@H]2[C@H](O[C@H]3[C@H](O)[C@@H](O)[C@H](N=C(N)N)[C@@H](O)[C@@H]3N=C(N)N)O[C@@H](C)[C@]2(O)C=O)O[C@@H](CO)[C@H](O)[C@H]1O [STREPTOMYCIN] |  |  |  |  | 1.25 µg/mL (≈ 2.15 µM) | 1.25 µg/mL (≈ 2.15 µM) | 1.25 µg/mL (≈ 2.15 µM) |  |  | 1.25 µg/mL (≈ 2.15 µM) |  | 0.3 µg/mL (≈ 0.516 µM) | 1.25 µg/mL (≈ 2.15 µM) |  | 0.12 µg/mL (≈ 0.206 µM) |  | 0.12 µg/mL (≈ 0.206 µM) | 
5 | CN[C@H](CC(C)C)C(=O)N[C@H]1C(=O)N[C@@H](CC(N)=O)C(=O)N[C@H]2C(=O)N[C@H]3C(=O)N[C@H](C(=O)N[C@H](C(=O)O)c4cc(O)cc(O)c4-c4cc3ccc4O)[C@H](O)c3ccc(c(Cl)c3)Oc3cc2cc(c3O[C@@H]2O[C@H](CO)[C@@H](O)[C@H](O)[C@H]2O[C@H]2C[C@](C)(N)[C@H](O)[C@H](C)O2)Oc2ccc(cc2Cl)[C@H]1O [VANCOMYCIN] |  |  |  |  | 0.06 µg/mL (≈ 0.0414 µM) | > 250 µg/mL | > 250 µg/mL |  |  | > 250 µg/mL | > 250 µg/mL | 0.12 µg/mL (≈ 0.0828 µM) | > 250 µg/mL |  | 0.12 µg/mL (≈ 0.0828 µM) |  | 0.3 µg/mL (≈ 0.207 µM) | 
6 | C[C@H](CCC(=O)N[C@H](CO)[C@H](O)c1ccc([N+](=O)[O-])cc1)[C@H]1CC[C@H]2[C@@H]3C(O)C[C@@H]4C[C@H](O)CC[C@]4(C)[C@H]3C[C@H](O)[C@]12C (stereo partly drawn) | > 250 µg/mL | > 250 µg/mL | > 250 µg/mL | > 250 µg/mL | 60 µg/mL (≈ 99.5 µM) | > 250 µg/mL | > 250 µg/mL | > 250 µg/mL | > 250 µg/mL | > 250 µg/mL | > 250 µg/mL | 75 µg/mL (≈ 124 µM) | > 250 µg/mL | > 250 µg/mL | 6 µg/mL (≈ 9.95 µM) | > 250 µg/mL | 100 µg/mL (≈ 166 µM) | 
7 | C[C@H](CCC(=O)N[C@H](CO)[C@H](O)c1ccccc1)[C@H]1CC[C@H]2[C@@H]3CC[C@@H]4C[C@H](O)CC[C@]4(C)[C@H]3C[C@H](O)[C@]12C | > 250 µg/mL | > 250 µg/mL | > 250 µg/mL | > 250 µg/mL | 60 µg/mL (≈ 111 µM) | > 250 µg/mL | > 250 µg/mL | > 250 µg/mL | > 250 µg/mL | > 250 µg/mL | > 250 µg/mL | 40 µg/mL (≈ 73.8 µM) | > 250 µg/mL | > 250 µg/mL | 25 µg/mL (≈ 46.1 µM) | > 250 µg/mL | 40 µg/mL (≈ 73.8 µM) | 
8 | C[C@H](CCC(=O)N[C@@H](CO)[C@@H](O)c1ccccc1)[C@H]1CC[C@H]2[C@@H]3C(O)C[C@@H]4C[C@H](O)CC[C@]4(C)[C@H]3C[C@H](O)[C@]12C (stereo partly drawn) | > 250 µg/mL | > 250 µg/mL | > 250 µg/mL | > 250 µg/mL | 40 µg/mL (≈ 71.7 µM) | > 250 µg/mL | > 250 µg/mL | > 250 µg/mL | > 250 µg/mL | > 250 µg/mL | > 250 µg/mL | > 250 µg/mL | > 250 µg/mL | > 250 µg/mL | 60 µg/mL (≈ 108 µM) | > 250 µg/mL | 20 µg/mL (≈ 35.9 µM) | 
9 | C[C@H](CCC(=O)N[C@@H](CO)[C@@H](O)c1ccc([N+](=O)[O-])cc1)[C@H]1CC[C@H]2[C@@H]3C(O)C[C@@H]4C[C@H](O)CC[C@]4(C)[C@H]3C[C@H](O)[C@]12C (stereo partly drawn) | > 250 µg/mL | > 250 µg/mL | > 250 µg/mL | > 250 µg/mL | > 250 µg/mL | > 250 µg/mL | > 250 µg/mL | > 250 µg/mL | > 250 µg/mL | > 250 µg/mL | > 250 µg/mL | 75 µg/mL (≈ 124 µM) | > 250 µg/mL | > 250 µg/mL | 40 µg/mL (≈ 66.4 µM) | > 250 µg/mL | > 250 µg/mL | 
10 | Clc1ccccc1C(c1ccccc1)(c1ccccc1)n1ccnc1 [CLOTRIMAZOLE] | 5 µg/mL (≈ 14.5 µM) | 0.5 µg/mL (≈ 1.45 µM) | 0.0312 µg/mL (≈ 0.0906 µM) |  |  |  |  |  | 0.625 µg/mL (≈ 1.81 µM) |  |  |  |  | 0.0312 µg/mL (≈ 0.0906 µM) |  | 0.625 µg/mL (≈ 1.81 µM) |  | 
11 | C[C@H](CCC(=O)N[C@H](CO)[C@H](O)c1ccccc1)[C@H]1CC[C@H]2[C@@H]3C(O)C[C@@H]4C[C@H](O)CC[C@]4(C)[C@H]3C[C@H](O)[C@]12C (stereo partly drawn) | > 250 µg/mL | > 250 µg/mL | > 250 µg/mL | > 250 µg/mL | 60 µg/mL (≈ 108 µM) | > 250 µg/mL | > 250 µg/mL | > 250 µg/mL | > 250 µg/mL | > 250 µg/mL | > 250 µg/mL | > 250 µg/mL | > 250 µg/mL | > 250 µg/mL | 40 µg/mL (≈ 71.7 µM) | > 250 µg/mL | 40 µg/mL (≈ 71.7 µM) | 

Source: ChEMBL document CHEMBL1148274, “Bile acid amides derived from chiral amino alcohols: novel antimicrobials and antifungals” (Bioorg Med Chem Lett, 2004)
